Source: publication PMC10092221 (Journal of Clinical Pharmacology, 2022)
“And” between values parts separate entries of the source, which are not always exact repeats. Equal entries are not always repeated. Where two headings read alike, the source gives them in different places.

Tests used:
[1] = Capmatinib/CMN288 pharmacokinetics, inhibition cohort; format: in vivo, human (healthy subjects); conditions: for AUCinf geometric mean ratio (90%CI) / AUClast geometric mean ratio (90%CI) / Cmax geometric mean ratio (90%CI): itraconazole + capmatinib 200 mg / capmatinib alone
Method in brief: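 Inhibition cohort of healthy subjects (n = 27): a single fasted oral 200 mg dose on day 1, then a 4-day washout. Itraconazole 200 mg was given daily on days 5–14, and 200 mg test compound was dosed 1 h after the sixth itraconazole dose (day 10). Plasma was sampled serially to 96 h after each dose and assayed by validated LC-MS/MS (LLOQ ≈1.0 ng/mL). Test/reference ratios are antilogged point estimates with 2-sided 90%CIs.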

Safety assessment = format: in vivo, human (healthy subjects)
MATE2K = conditions: read-out: Ki, MATE2K inhibition; in vitro; ref Novartis data on file; cited from earlier work
[2] = Capmatinib/CMN288 pharmacokinetics, induction cohort; format: in vivo, human (healthy subjects); conditions: for AUC(0-inf): AUCinf; for AUC(0-t): AUClast; for AUCinf geometric mean ratio (90%CI) / AUClast geometric mean ratio (90%CI) / Cmax geometric mean ratio (90%CI): rifampicin + capmatinib 400 mg / capmatinib alone
Method in brief: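 Healthy subjects (induction cohort, n = 26) received a single fasted oral 400 mg dose on day 1, then a 4-day washout. Rifampicin 600 mg was given daily on days 5–13, with 400 mg test compound coadministered with the sixth dose on day 10. Serial plasma was drawn to 72 h after each dose and frozen <–70°C. Parent and metabolite were measured by validated LC-MS/MS (LLOQ ≈1.0 ng/mL). Ratios are antilogged 90%CIs.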

[3] = format: in vivo, human (healthy subjects); conditions: for Maximum increase of serum creatinine concentration from baseline: at 24 hours
Method in brief: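 Blood was drawn from healthy subjects at 0, 2, 4, 8, 24, 48 and 72 h after the day-1 single fasted oral dose: 200 mg in the inhibition cohort, 400 mg in the induction cohort. Creatinine and cystatin C were measured in each sample. Change from baseline was summarized descriptively by time point.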

OATP1B3 = conditions: cited from earlier work
OATP1B1 = conditions: cited from earlier work
[4] = healthy subjects, used for sample size; cited from earlier work
[5] = therapeutic dose 400 mg twice daily, cited from earlier work
MATE1 = conditions: read-out: Ki, MATE1 inhibition; in vitro; ref Novartis data on file; cited from earlier work
[6] = capmatinib + itraconazole compared to capmatinib alone
[7] = inhibition cohort, healthy subjects, single oral capmatinib 200 mg + itraconazole 200 mg/day, plasma
[8] = inhibition cohort, healthy subjects, single oral capmatinib 200 mg alone, plasma
[9] = induction cohort N=26 (capmatinib 400 mg, rifampicin 600 mg/day)
[10] = inhibition cohort N=27 (capmatinib 200 mg, itraconazole 200 mg/day)
[11] = capmatinib + rifampicin compared to capmatinib alone
[12] = human, plasma, po, adjusted geometric mean, induction cohort, healthy subjects, single oral capmatinib 400 mg + rifampicin 600 mg/day, plasma
[13] = human, plasma, po, geometric mean (geometric CV%), induction cohort, healthy subjects, single oral capmatinib 400 mg + rifampicin 600 mg/day, plasma
[14] = human, plasma, po, mean (CV%), induction cohort, healthy subjects, single oral capmatinib 400 mg + rifampicin 600 mg/day, plasma
[15] = induction cohort, healthy subjects, single oral capmatinib 400 mg + rifampicin 600 mg/day, plasma
[16] = induction cohort, healthy subjects, single oral capmatinib 400 mg alone, plasma
[17] = single dose 200 mg capmatinib, inhibition cohort
[18] = single dose 400 mg capmatinib, induction cohort

CNC(=O)c1ccc(-c2cnc3ncc(Cc4ccc5ncccc5c4)n3n2)cc1F [Capmatinib]
Increase of geometric mean AUCinf with itraconazole [1, 6]: 42%
Increase of geometric mean AUClast with itraconazole [1, 6]: 41%
AUC(0-t) ([1]; human, plasma, po, 200 mg): 5430 ng·h/mL
AUC(0-inf) ([1]; human, plasma, po, AUCinf, geometric mean (geometric CV%), inhibition cohort, healthy subjects, single oral capmatinib 200 mg + itraconazole 200 mg/day, plasma): 7450 ng·h/mL
Cmax ([1]; human, plasma, po, adjusted geometric mean, inhibition cohort, healthy subjects, single oral capmatinib 200 mg + itraconazole 200 mg/day, plasma): 1300 ng/mL
Cmax ([1]; human, plasma, po, geometric mean (geometric CV%), inhibition cohort, healthy subjects, single oral capmatinib 200 mg + itraconazole 200 mg/day, plasma): 1290 ng/mL
Cmax ([1]; human, plasma, po, mean (CV%), inhibition cohort, healthy subjects, single oral capmatinib 200 mg + itraconazole 200 mg/day, plasma): 1410 ng/mL
AUCinf, adjusted geometric mean [1, 7]: 7360 ng·h/mL
AUCinf, mean (CV%) [1, 7]: 7680 (24.3) ng · h/mL
AUClast, adjusted geometric mean [1, 7]: 7340 ng·h/mL
AUClast, mean (CV%) [1, 7]: 7660 (24.5) ng · h/mL
CL/F, geometric mean (geometric CV%) [1, 7]: 26.8 (26.4) L/h
CL/F, mean (CV%) [1, 7]: 27.8 (28.1) L/h
t1/2, geometric mean (geometric CV%) [1, 7]: 6.05 (31.3) h
t1/2, mean (CV%) [1, 7]: 6.34 (32.8) h
tmax, median (range) [1, 7]: 2.00 (0.495–4.01) h
AUCinf, geometric mean (geometric CV%) [1, 8]: 5280 (30.6) ng · h/mL
AUClast, adjusted geometric mean [1, 8]: 5220 ng·h/mL
AUClast, geometric mean (geometric CV%) [1, 8]: 5220 (30.6) ng · h/mL
CL/F, geometric mean (geometric CV%) [1, 8]: 37.9 (30.6) L/h
CL/F, mean (CV%) [1, 8]: 39.6 (33.4) L/h
Cmax, adjusted geometric mean [1, 8]: 1260 ng/mL
Cmax, geometric mean (geometric CV%) [1, 8]: 1260 (46.9) ng/mL
Cmax, mean (CV%) [1, 8]: 1380 (40.4) ng/mL
Tmax, median [1, 8]: 1.00 h
tmax, median (range) [1, 8]: 1.00 (0.505–4.00) h
AUCinf geometric mean ratio (90%CI) [1]: 1.42 (1.33–1.52)
AUClast geometric mean ratio (90%CI) [1]: 1.41 (1.29–1.53)
Cmax geometric mean ratio (90%CI) [1]: 1.03 (0.866–1.22)
AUCinf geometric mean ratio (90%CI) ([1]; listed as capmatinib): 1.42
AUClast geometric mean ratio (90%CI) ([1]; listed as capmatinib): 1.41
Cmax geometric mean ratio (90%CI) ([1]; listed as capmatinib): 1.03
Tmax median difference (minimum to maximum differences) ([1]; itraconazole + capmatinib 200 mg vs capmatinib alone): 0.489 (–3.02 to 3.00) h
Deaths (Safety assessment; either treatment cohort): No deaths were reported
Serious AEs (Safety assessment; either treatment cohort): No serious AEs were reported
AEs suspected to be related to the study treatment (any grade) (Safety assessment; [9]): 10 subjects
Discontinued study treatment due to AEs (Safety assessment; [9]): 1 subjects
AEs suspected to be related to the study treatment (any grade) (Safety assessment; [10]): 13 subjects
Amylase increased, grade 3 (Safety assessment; [10]): 1 subjects
Ki (MATE2K): 0.29 µM
Decrease of geometric mean AUCinf with rifampicin [2, 11]: 66.5% and 67%
Decrease of geometric mean AUClast with rifampicin [2, 11]: 67.8%
Decrease of geometric mean Cmax with rifampicin [2, 11]: 55.9% and 55%
Tmax ([2]; human, plasma, po, 400 mg): 0.994 h
AUC(0-inf) [2, 12]: 3850 ng·h/mL
AUC(0-inf) [2, 13]: 3890 ng·h/mL
AUC(0-inf) [2, 14]: 4050 ng·h/mL
AUC(0-t) [2, 12]: 3720 ng·h/mL
AUC(0-t) [2, 13]: 3720 ng·h/mL
AUC(0-t) [2, 14]: 3860 ng·h/mL
Cmax [2, 12]: 1350 ng/mL
Cmax [2, 13]: 1350 ng/mL
half-life ([2]; human, plasma, po, t1/2, mean (CV%), induction cohort, healthy subjects, single oral capmatinib 400 mg + rifampicin 600 mg/day, plasma): 11.1 h
CL/F, geometric mean (geometric CV%) [2, 15]: 103 (29.4) L/h
CL/F, mean (CV%) [2, 15]: 107 (26.1) L/h
Cmax, mean (CV%) [2, 15]: 1460 (43.4) ng/mL
t1/2, geometric mean (geometric CV%) [2, 15]: 10.3 (40.8) h
tmax, median (range) [2, 15]: 0.994 (0.478–2.00) h
CL/F, geometric mean (geometric CV%) [2, 16]: 35.4 (24.3) L/h
CL/F, mean (CV%) [2, 16]: 36.4 (23.7) L/h
tmax, median (range) [2, 16]: 0.994 (0.461–3.00) h
AUCinf geometric mean ratio (90%CI) [2]: 0.335 (0.300–0.374)
AUClast geometric mean ratio (90%CI) [2]: 0.322 (0.294–0.353)
Cmax geometric mean ratio (90%CI) [2]: 0.441 (0.387–0.502)
AUCinf geometric mean ratio (90%CI) ([2]; listed as capmatinib): 0.335
AUClast geometric mean ratio (90%CI) ([2]; listed as capmatinib): 0.322
Cmax geometric mean ratio (90%CI) ([2]; listed as capmatinib): 0.441
Change in serum creatinine ([3]; after a single dose of capmatinib, 3-day monitoring): transient increase
Time at which serum creatinine returned to baseline [3, 17]: 48 h
Maximum increase of serum creatinine concentration from baseline [3, 17]: 21%
Time at which serum creatinine returned to baseline [3, 18]: 72 h
Maximum increase of serum creatinine concentration from baseline [3, 18]: 27.3%
Change in serum cystatin C concentration ([3]; single dose capmatinib 200 or 400 mg, both cohorts, 3-day monitoring): no change
Substrate of OATP1B3 (OATP1B3): not a substrate
Substrate of OATP1B1 (OATP1B1): not a substrate
Intrasubject coefficient of variation (CV%) for AUC [4]: 22.8%
Intrasubject coefficient of variation (CV%) for Cmax [4]: 29.9%
Cmax ([5]; read-out: Steady-state Cmax, total): 11.6 µM
Steady-state Cmax, unbound ([5]; unbound): 0.464 µM
Ki (MATE1): 0.28 µM
